Results taken from ChEMBL document CHEMBL2146369, “Oxazolo[3,2-a]pyridine. A new structural scaffold for the reversal of multi-drug resistance in Leishmania” (Bioorg Med Chem Lett, 2012).
Calls of active or inactive are those of the source. No cut-off for these calls is given here.

Experiments:
Leishmania tropica [1] = assay: Potentiation of daunomycin-induced antileishmanial activity against promastigotes of multidrug-resistant Leishmania tropica assessed as fold decrease in daunomycin IC50 at 6 uM after 72 hrs by MTT assay; type: functional
Summary of the method: (§1)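 MDR L. tropica promastigotes given increasing DNM or miltefosine concentrations, with or without 6 µM modulator, for 72 h at 28 °C. Viability measured by MTT absorbance at 540 nm. IC50 taken for each condition. Reversal index is drug IC50 without modulator divided by IC50 with it. Three independent experiments.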

THP-1 = assay: Cytotoxicity against PMA-stimulated human THP1 cells after 72 hrs by MTT assay; type: cell-based; settings: THP-1, 72 h
Summary of the method: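 THP-1 cells grown at 37 °C, 5% CO2 in RPMI-1640 with 10% iFBS, […], penicillin and streptomycin. Differentiated to macrophages with 20 ng/mL PMA for 48 h, then 24 h in fresh medium. MTT viability assay run as for parasites but incubated at 37 °C. IC50 determined.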

Leishmania tropica [2] = assay: Potentiation of miltefosine-induced antileishmanial activity against promastigotes of multidrug-resistant Leishmania tropica assessed as fold decrease in miltefosine IC50 at 6 uM after 72 hrs by MTT assay; type: functional; summary of the method: as §1
Leishmania tropica [3] = assay: Potentiation of daunomycin-induced antileishmanial activity against promastigotes of multidrug-resistant Leishmania tropica at 3 to 8 uM after 72 hrs by MTT assay; type: functional, organism-based
Leishmania tropica [4] = assay: Resistance ratio of IC50 for multidrug-resistant Leishmania tropica and IC50 for wild type Leishmania tropica LRC; type: functional
Summary of the method: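 DNM-selected MDR and parental wild-type L. tropica promastigotes treated with increasing drug concentrations for 72 h at 28 °C. Viability read by MTT at 540 nm. Ratio of MDR IC50 to parental IC50 calculated.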

Leishmania tropica [5] = assay: Antileishmanial activity against promastigotes of wild type Leishmania tropica LRC after 72 hrs by MTT assay; type: functional, organism-based
Summary of the method: (§2)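 Promastigotes of wild-type L. tropica LRC clone or DNM-selected MDR line (kept in 150 µM DNM or 30 µM MLF), grown at 28 °C in modified RPMI 1640 with 20% heat-inactivated FBS. Exposed to compounds without DNM for 72 h at 28 °C. Viability read by MTT absorbance at 540 nm, expressed relative to untreated parasites.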

Leishmania tropica [6] = assay: Antileishmanial activity against promastigotes of multidrug-resistant Leishmania tropica after 72 hrs by MTT assay; type: functional, organism-based; summary of the method: as §2

C=CCOC(=O)[C@H]1[C@H](c2cccc(Cl)c2)C(C(=O)OC)=C(C)N2CCO[C@@]12C (racemic)
fold change (FC) (Leishmania tropica [1]): >5

COC(=O)C1=C(C)N2CCO[C@@]2(C)[C@@H](C(=O)OC)[C@@H]1c1cccc([N+](=O)[O-])c1 (racemic)
IC50 (THP-1): > 400 µM | fold change (FC) (Leishmania tropica [2]): 3.4 | Activity (Leishmania tropica [3]): Active | fold change (FC) (Leishmania tropica [1]): 3.9

CC(=O)O[C@H]1C[C@](C)(O)[C@]23OC(C)(C)[C@H](C[C@H](OC(=O)c4ccco4)[C@]2(C)[C@H]1OC(C)=O)[C@H]3OC(=O)c1ccco1
fold change (FC) (Leishmania tropica [2]): 6 | fold change (FC) (Leishmania tropica [1]): 4.7

COC(=O)C1=C(C)N2CCO[C@@]2(C)[C@@H](C(=O)OCc2ccccc2)[C@@H]1c1cccc(Cl)c1 (racemic)
IC50 (THP-1): > 400 µM

COC(=O)C1=C(C)N2CCO[C@@]2(C)[C@@H](C(=O)OCc2ccccc2)[C@@H]1c1cccc([N+](=O)[O-])c1 (racemic)
IC50 (THP-1): > 400 µM

COC(=O)C1=C(C)N2CCO[C@@]2(C)[C@@H](C(=O)OC)[C@@H]1c1ccc[nH]1 (racemic)
IC50 (THP-1): > 400 µM | fold change (FC) (Leishmania tropica [2]): 1.9 | Activity (Leishmania tropica [3]): Active | fold change (FC) (Leishmania tropica [1]): 1.3

COC(=O)C1=C(C)N2C(=O)[C@H](C)O[C@@]2(C)[C@@H](C(=O)OC)[C@@H]1c1cccc(Cl)c1 (racemic)
IC50 (THP-1): > 400 µM

COC(=O)C1=C(C)N2CCO[C@@]2(C)[C@@H](C(=O)OC)[C@@H]1c1ccco1 (racemic)
IC50 (THP-1): > 400 µM

COC(=O)C1=C(C)N2CCCO[C@@]2(C)[C@@H](C(=O)OC)[C@@H]1c1cccc(Cl)c1 (racemic)
IC50 (THP-1): > 400 µM | fold change (FC) (Leishmania tropica [2]): 1.5 | Activity (Leishmania tropica [3]): Active | fold change (FC) (Leishmania tropica [1]): 3.2

COC(=O)C1=C(C)N2C[C@@H](C)O[C@]2(C)[C@H](C(=O)OC(C)(C)C)[C@H]1c1cccc(Cl)c1
IC50 (THP-1): > 400 µM | fold change (FC) (Leishmania tropica [2]): 8.7

CCCCCCCCCCCCCCCCOP(=O)([O-])OCC[N+](C)(C)C [MILTEFOSINE]
IC50 (THP-1): 7 µM | Ratio IC50 (Leishmania tropica [4]): 22 | IC50 (Leishmania tropica [5]): 10.9 µM | IC50 (Leishmania tropica [6]): 240 µM

COc1cccc2c1C(=O)c1c(O)c3c(c(O)c1C2=O)C[C@@](O)(C(C)=O)C[C@@H]3O[C@H]1C[C@H](N)[C@H](O)[C@H](C)O1 [DAUNORUBICIN]
IC50 (THP-1): 26.9 µM | Ratio IC50 (Leishmania tropica [4]): 64 | IC50 (Leishmania tropica [5]): 2.8 µM | IC50 (Leishmania tropica [6]): 180 µM

COC(=O)C1=C(C)N2CCS[C@@]2(C)[C@@H](C(=O)OC)[C@@H]1c1cccc(Cl)c1 (racemic)
IC50 (THP-1): > 400 µM | fold change (FC) (Leishmania tropica [2]): 3.5 | Activity (Leishmania tropica [3]): Active | fold change (FC) (Leishmania tropica [1]): 2.2

COC(=O)C1=C(C)N2CCO[C@@]2(C)[C@@H](CO)[C@@H]1c1cccc([N+](=O)[O-])c1 (racemic)
IC50 (THP-1): > 400 µM

COC(=O)C1=C(C)N2C[C@H](C)O[C@@]2(C)[C@@H](C(=O)OC)[C@@H]1c1cccc(Cl)c1
IC50 (THP-1): > 400 µM | fold change (FC) (Leishmania tropica [1]): >6
